This is an account of results in ChEMBL document CHEMBL1135284 (Bioorg Med Chem Lett, 2002).

Data set [1] in a line: Oral bioavailability. Conditions: rat, in vivo. The class given is ADME, organism-based. In a few lines: (§1)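 Conscious rats dosed by oral route (30 mg/kg) and iv bolus (0.15 mg/kg). Thrombin time tracked over time after each dose. %F derived by comparing areas under the TT-versus-time curves for the two routes.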
The test system of data set [2] is Rattus norvegicus. Nature of the data set: Mean occlusion time after (iv) bolus dose of 0.75 mg/kg followed by an infusion of 50 ug/kg/min was determined in rat arterial thrombosis model. The class given is functional.
Data set [3] deals with Rattus norvegicus. Nature of the data set: Activated partial thromboplastin time was determined after (iv) bolus dose of 0.75 mg/kg followed by an infusion of 50 ug/kg/min in rat arterial thrombosis model. The class given is functional.
For data set [4], the system named is Rattus norvegicus. Nature of the data set: Thrombin time was determined after (iv) bolus dose of 0.75 mg/kg followed by an infusion of 50 ug/kg/min in rat arterial thrombosis model. Format: functional.
A short description of data set [5]: Bioavailability was reported. Format: ADME, organism-based. The following applies: rat, in vivo. In a few lines: as §1

Bounds are passed on as bounds.

For the molecule `N/C(=N/O)N1CCC(CNC(=O)[C@@H]2CC[C@H]3CN(S(=O)(=O)C(c4ccccc4)c4ccccc4)CC(=O)N32)CC1`, the bioavailability (in general, dose-corrected exposure relative to a reference, in per cent) in data set [1] came to 1.9%. In data set [2], the MOT worked out at 46 min. The same molecule gave an aPTT in data set [3] of 28 s. In data set [4], this molecule had a TT of 230 s.
`N=C(N)N1CCC(CNC(=O)[C@@H]2CC[C@H]3CN(S(=O)(=O)C(c4ccccc4)c4ccccc4)CC(=O)N32)CC1` displayed an MOT in data set [2] of 52 min. The aPTT in data set [3] stood at 28 s. This molecule also yielded a TT in data set [4] of 154 s.
Turning to `N/C(=N/O)N1CCC(CNC(=O)[C@@H]2CC[C@H]3CN(C(=O)CC(c4ccccc4)c4ccccc4)CC(=O)N32)CC1`, in data set [2], the MOT is 35 min. The aPTT in data set [3] came to 23 s. In data set [4], this molecule came in with a TT of 63 s.
Regarding `N=C(N)c1ccc(CNC(=O)[C@@H]2CC[C@H]3CN(S(=O)(=O)CC(c4ccccc4)c4ccccc4)CC(=O)N32)cc1`, the MOT in data set [2] is on record as more than 60 min. Further, the aPTT in data set [3] is listed as 74 s. In addition, the TT in data set [4] is 636 s.
The molecule `N/C(=N/O)N1CCC(CNC(=O)[C@@H]2CC[C@H]3CN(S(=O)(=O)CC(c4ccccc4)c4ccccc4)CC(=O)N32)CC1` gave a bioavailability in data set [1] of 0.7%. Also, in data set [2], the MOT turned out to be 45 min. This molecule showed an aPTT in data set [3] of 26 s. In data set [4], this molecule gave a TT of 148 s.
In the same order, the values of `N=C(N)[C@H]1CC[C@H](CNC(=O)[C@@H]2CC[C@H]3CN(S(=O)(=O)C(c4ccccc4)c4ccccc4)CC(=O)N32)CC1` are 0.1%, 44 min, 54 s and 724 s.
Regarding `Nc1ccc(CNC(=O)[C@@H]2CC[C@H]3CN(S(=O)(=O)CC(c4ccccc4)c4ccccc4)CC(=O)N32)cn1`, the MOT in data set [2] is 30 min. This molecule showed an aPTT in data set [3] of 19 s. In data set [4], this molecule came in with a TT of 51 s.
The corresponding values for `N=C(N)c1ccc(CNC(=O)[C@@H]2CC[C@H]3CN(S(=O)(=O)C(c4ccccc4)c4ccccc4)CC(=O)N32)cc1` are 51 min, 54 s and 631 s.
For the molecule `N=C(N)c1ccc(CNC(=O)[C@@H]2CC[C@H]3CN(S(=O)(=O)Cc4ccccc4)CC(=O)N32)cc1`, the bioavailability in data set [1] was approximately 0.5%.
In data set [2], `N=C(N)N1CCC(CNC(=O)[C@@H]2CC[C@H]3CN(C(=O)CC(c4ccccc4)c4ccccc4)CC(=O)N32)CC1` came in with an MOT of 21 min. In data set [3], the aPTT was found to be 29 s. Moreover, the TT in data set [4] is 85 s.
On to `N/C(=N/O)N1CCC(CNC(=O)[C@@H]2CC[C@H]3CN(S(=O)(=O)CCc4ccccc4)CC(=O)N32)CC1`, for which, in data set [1], the bioavailability was 2.7%. The molecule also had an MOT in data set [2] of 49 min. Besides, the aPTT in data set [3] is on record as 25 s. In data set [4], the TT is on record as 146 s.
The molecule `Cc1cc(C(=N)N)ccc1CNC(=O)[C@@H]1CC[C@H]2CN(S(=O)(=O)C(c3ccccc3)c3ccccc3)CC(=O)N21` had an MOT in data set [2] of more than 60 min. This molecule also returned an aPTT in data set [3] of 42 s. In data set [4], this molecule returned a TT of 354 s.
Turning to `Cc1nc(N)ccc1CNC(=O)[C@@H]1CC[C@H]2CN(S(=O)(=O)C(c3ccccc3)c3ccccc3)CC(=O)N21`, the MOT in data set [2] was more than 60 min. The aPTT in data set [3] is 27 s. This molecule also came in with a TT in data set [4] of 102 s.
As for `N=C(N)N1CCC(CNC(=O)[C@@H]2CC[C@H]3CN(S(=O)(=O)CC(c4ccccc4)c4ccccc4)CC(=O)N32)CC1`, the bioavailability in data set [1] was 2.2%. This molecule also displayed an MOT in data set [2] of 36 min. In addition, in data set [3], the aPTT was 35 s. In data set [4], this molecule showed a TT of 214 s.
`N[C@H]1CC[C@H](CNC(=O)[C@@H]2CC[C@H]3CN(S(=O)(=O)C(c4ccccc4)c4ccccc4)CC(=O)N32)CC1`: the MOT in data set [2] is reported as more than 60 min. The aPTT in data set [3] was 44 s. Moreover, the TT in data set [4] is listed as 216 s.
Molecule `N/C(=N\O)N1CCC(CNC(=O)[C@@H]2CC[C@H]3CN(S(=O)(=O)Cc4ccccc4)CC(=O)N32)CC1` returned a bioavailability in data set [1] of approximately 0.5%.
In the case of `N[C@H]1CC[C@H](CNC(=O)[C@@H]2CC[C@H]3CN(S(=O)(=O)CC(c4ccccc4)c4ccccc4)CC(=O)N32)CC1`, the MOT in data set [2] amounted to 37 min. This molecule returned a bioavailability in data set [5] of 1.5%. Also, the aPTT in data set [3] is recorded as 35 s. In data set [4], this molecule had a TT of 150 s.
